Experimental data as given in ChEMBL document CHEMBL5303300, “EUbOPEN Chemogenomics Library - Multiplex” (2023).
Several values for one entry are separate records, joined by “and”; a condition that tells them apart may be missing. Equal entries are not always repeated.

Test system: Fibroblast
Assay: Multiplex assay against human fibroblast
Format: toxicity, cell-based
Settings: number of replicates 2
Procedure, shortened: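 Cells stained live at seeding with Hoechst33342, BioTracker Green Microtubule Cytoskeleton Dye, MitoTracker Red and Annexin V Alexa Fluor 680 were imaged on a CQ1 microscope at 37°C and 5% CO2 after compound addition. Their classification by CellPathfinder machine-learning gating ran from Hoechst high-intensity objects versus normal cells, to healthy, pyknosed or fragmented nuclei among normal cells, to mitotic or apoptotic among pyknosed cells. Tubulin, mitochondrial-mass and membrane-permeability phenotypes are per cents of healthy-nucleus cells.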

[1] = 12 h, 1 µM, compound concentration 1 uM
[2] = 12 h, 10 µM, compound concentration 10 uM
[3] = 24 h, 1 µM, compound concentration 1 uM
[4] = 24 h, 10 µM, compound concentration 10 uM
[5] = 48 h, 1 µM, compound concentration 1 uM
[6] = 48 h, 10 µM, compound concentration 10 uM

`CN1CCCN(C(=O)c2cccc(-c3ccc(/C=C4/C(=O)Nc5ccc(Cl)cc54)o3)c2)CC1` was tested, and the “Population Apoptotic (%)” value [1] was 43% and 41%, the “Population Fragmented Nuclei (%)” value [1] was 4% and 3% and the “Population Healthy Nuclei (%)” value [1] was 79% and 72%. For the same compound, the “Population Hoechst High Intensity Objects (%)” value [1] was 0%, the “Population Membrane Permeable-Phenotype (%)” value [1] was 4% and 1% and the “Population Mitochondria Different-Phenotype (%)” value [1] was 2%. For the same compound, the “Population Mitotic Cells (%)” value [1] was 56% and 58%, the “Population Normal (%)” value [1] was 100% and the “Population Pyknosed Nuclei (%)” value [1] was 16% and 24%. For the same compound, the “Population Tubulin-Different-Phenotype (%)” value [1] was 20%, the “Total Cell Count” value [1] was 283 and 162 and the “Population Apoptotic (%)” value [2] was 39% and 56%. The “Population Fragmented Nuclei (%)” value [2] was 3% and 1%, the “Population Healthy Nuclei (%)” value [2] was 8% and 3% and the “Population Hoechst High Intensity Objects (%)” value [2] was 0%. The “Population Mitochondria Different-Phenotype (%)” value [2] was 7% and 0%, the “Population Mitotic Cells (%)” value [2] was 60% and 44% and the “Population Normal (%)” value [2] was 99% and 100%. The “Population Pyknosed Nuclei (%)” value [2] was 88% and 95%, the “Population Tubulin-Different-Phenotype (%)” value [2] was 61% and 100% and the “Total Cell Count” value [2] was 156 and 131. For the same compound, the “Population Apoptotic (%)” value [3] was 48% and 54%, the “Population Fragmented Nuclei (%)” value [3] was 4% and the “Population Healthy Nuclei (%)” value [3] was 83% and 75%. For the same compound, the “Population Hoechst High Intensity Objects (%)” value [3] was 0%, the “Population Membrane Permeable-Phenotype (%)” value [3] was 5% and 3% and the “Population Mitochondria Different-Phenotype (%)” value [3] was 3% and 8%. The “Population Mitotic Cells (%)” value [3] was 51% and 45%, the “Population Normal (%)” value [3] was 100% and the “Population Pyknosed Nuclei (%)” value [3] was 12% and 20%. The “Population Tubulin-Different-Phenotype (%)” value [3] was 25%, the “Total Cell Count” value [3] was 271 and 164 and the “Population Apoptotic (%)” value [4] was 75% and 57%. For the same compound, the “Population Fragmented Nuclei (%)” value [4] was 4% and 7%, the “Population Healthy Nuclei (%)” value [4] was 17% and 13% and the “Population Hoechst High Intensity Objects (%)” value [4] was 0%. The “Population Membrane Permeable-Phenotype (%)” value [4] was 65% and 52%, the “Population Mitochondria Different-Phenotype (%)” value [4] was 4% and 0% and the “Population Mitotic Cells (%)” value [4] was 24% and 42%. For the same compound, the “Population Normal (%)” value [4] was 100%, the “Population Pyknosed Nuclei (%)” value [4] was 78% and the “Population Tubulin-Different-Phenotype (%)” value [4] was 34% and 30%. The “Total Cell Count” value [4] was 135 and 165, the “Population Apoptotic (%)” value [5] was 62% and 80% and the “Population Fragmented Nuclei (%)” value [5] was 8% and 7%. For the same compound, the “Population Healthy Nuclei (%)” value [5] was 81% and 78%, the “Population Hoechst High Intensity Objects (%)” value [5] was 0% and the “Population Membrane Permeable-Phenotype (%)” value [5] was 4% and 8%. For the same compound, the “Population Mitochondria Different-Phenotype (%)” value [5] was 1%, the “Population Mitotic Cells (%)” value [5] was 37% and 19% and the “Population Normal (%)” value [5] was 100% and 99%. For the same compound, the “Population Pyknosed Nuclei (%)” value [5] was 10% and 13%, the “Population Tubulin-Different-Phenotype (%)” value [5] was 20% and 17% and the “Total Cell Count” value [5] was 269 and 155. The “Population Apoptotic (%)” value [6] was 88% and 71%, the “Population Fragmented Nuclei (%)” value [6] was 20% and 37% and the “Population Healthy Nuclei (%)” value [6] was 26% and 18%. The “Population Hoechst High Intensity Objects (%)” value [6] was 0%, the “Population Membrane Permeable-Phenotype (%)” value [6] was 50% and 30% and the “Population Mitochondria Different-Phenotype (%)” value [6] was 0%. The “Population Mitotic Cells (%)” value [6] was 11% and 28%, the “Population Normal (%)” value [6] was 100% and the “Population Pyknosed Nuclei (%)” value [6] was 52% and 43%. For the same compound, the “Population Tubulin-Different-Phenotype (%)” value [6] was 46% and 27% and the “Total Cell Count” value [6] was 120 and 174.
